Our source for the IC50, inhibition and Activity values is ChEMBL document CHEMBL1148871, “Novel potent antimitotic heterocyclic ketones: synthesis, antiproliferative activity, and structure-activity relationships” (Bioorg Med Chem Lett, 2007).

One assay has as its system CCRF-CEM. In words: Antiproliferative activity against human CEM cells. It is filed as functional, cell-based.
The test system of another assay is DU-145. In words: Antiproliferative activity against human DU145 cells. It is filed as functional, cell-based.
For the next assay, the system named is MOLT-3. In words: Antiproliferative activity against human Molt3 cells. It is filed as functional, cell-based.
The subject of another assay is PC-3. In words: Antiproliferative activity against human PC3 cells. It is filed as functional, cell-based.
In a further assay the test system is MCF7. In words: Antiproliferative activity against human MCF7 cells. It is filed as functional, cell-based.
Another assay relates to Bel-7402. Description: Antiproliferative activity against human Bel7402 cells. In kind it is functional, cell-based.
Assay [1] is described as follows: Antiproliferative activity against human DND1 cells. In kind it is functional, cell-based.
In assay [2] the target is T1, Tubulin (Homo sapiens) (UniProt P68371+Q9H4B7+P0DPH7+P68366+Q13509+Q71U36+P04350+Q3ZCM7+P07437+P68363+Q9BQE3+Q6PEY2+Q13885+Q9BVA1+Q9BUF5). Description: Inhibition of tubulin polymerization at 20 uM. It is filed as protein-complex assay.
Assay [3] deals with T1, Tubulin (Homo sapiens). Description: Inhibition of tubulin polymerization. In kind it is protein-complex assay. An outline of the steps:
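Purified […] in reaction buffer with GTP and Mg²⁺ was incubated for assembly with or without test compound (1–5 uM), with vincristine or paclitaxel (20 uM) as controls. Assembly was read as OD at 340 nm every 2 min. Each point is the mean of two independent experiments.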

One may read the IC50 as the concentration that gives 50% inhibition. Read a low IC50 as greater potency. In turn, `CCn1c2ccccc2c2cc(NS(=O)(=O)c3ccc(OC)cc3OC)ccc21` came in with an IC50 in the assay on CCRF-CEM of 57 nM.
For the molecule `COc1cc(C(O)c2ccc3c(ccn3C)c2)cc(OC)c1OC` (centres undefined), the 50% inhibitory concentration (IC50) amounted to 103 nM in the assay with DU-145; 38 nM in the assay on MOLT-3; 59 nM with CCRF-CEM; 117 nM with PC-3; 44 nM in the assay on MCF7; 88 nM in the assay on Bel-7402. This molecule gave a concentration for half-maximal inhibition (IC50) in [1] of 59 nM.
Regarding `COc1cc(C(=O)c2ccc3sccc3c2)cc(OC)c1OC`, in the assay with CCRF-CEM, 303 nM corresponded to half-maximal inhibition (IC50).
Broadly, the inhibition is the relative decrease from the control value, in per cent. A high value points to a strong effect. The molecule `CC[C@]1(O)C[C@H]2CN(CCc3c([nH]c4ccccc34)[C@@](C(=O)OC)(c3cc4c(cc3OC)N(C=O)[C@H]3[C@@](O)(C(=O)OC)[C@H](OC(C)=O)[C@]5(CC)C=CCN6CC[C@]43[C@@H]65)C2)C1` had an inhibition at Tubulin (Homo sapiens) [2] of 87%.
For the molecule `CCn1c2ccccc2c2cc(C(=O)c3cc(OC)c(OC)c(OC)c3)ccc21`, the IC50 was found to be 39 nM in the assay with DU-145; 51 nM in the assay on MOLT-3; 90 nM in the assay with CCRF-CEM; 103 nM in the assay on PC-3; 26 nM in the assay with MCF7; 90 nM in the assay with Bel-7402. In [1], this molecule came in with an IC50 of 21 nM. The Activity result at Tubulin (Homo sapiens) [3] was “Dose-dependent effect”.
Take `CCn1c2ccccc2c2cc(NS(=O)(=O)c3cc(OC)ccc3OC)ccc21`: in the assay with CCRF-CEM, half-maximal inhibition (IC50) required 61 nM.
Take `COc1cc(C(=O)c2ccc3ccn(C)c3c2)cc(OC)c1OC`: the IC50 with DU-145 is 75 nM; with MOLT-3, 18 nM; with CCRF-CEM it was 30 nM; in the assay with PC-3 it was 75 nM; with MCF7, 24 nM; in the assay with Bel-7402, 27 nM. Also, in [1], it took 27 nM to reach half-maximal inhibition (IC50).
Take `COc1cc([C@@H]2c3cc4c(cc3C(O)[C@H]3COC(=O)[C@H]23)OCO4)cc(OC)c1OC` (single isomer, unassigned) [PODOFILOX]: it took 12 nM to reach half-maximal inhibition in assay [1] (IC50).
As to `CCn1c2ccccc2c2cc(NS(=O)(=O)c3cc(OC)c(OC)c(OC)c3)ccc21`, the half-maximal inhibitory concentration (IC50) with DU-145 amounted to 603 nM; in the assay on MOLT-3 it was 20 nM; with CCRF-CEM it was 56 nM; in the assay on PC-3, 201 nM; in the assay on MCF7, 89 nM; in the assay on Bel-7402, 201 nM. This molecule also had an IC50 in [1] of 89 nM.
The molecule `COc1ccc(/C=C\c2cc(OC)c(OC)c(OC)c2)cc1O` [COMBRETASTATIN A4] registered a half-maximal inhibitory concentration (IC50) in assay [1] of 2.5 nM.
In the case of `COc1ccc(C(=O)c2ccc3c(ccn3C)c2)c(OC)n1`, in the assay on CCRF-CEM, the IC50 turned out to be 1010 nM.
On the same count and under the same terms, to `COc1ccc(OC)c(C(=O)c2ccc3c(ccn3C)c2)c1` belongs 2370 nM; to `COc1ccc(C(=O)c2ccc3c(ccn3C)c2)cc1OC`, 1690 nM; to `COc1cc(OC)cc(C(=O)c2ccc3c(ccn3C)c2)c1`, 1690 nM.
On to `COc1cc(C(=O)c2ccc3[nH]ccc3c2)cc(OC)c1OC`, for which the midpoint of inhibition with CCRF-CEM, the IC50, lay at 225 nM.
Turning to `COc1ccc(C(=O)c2ccc3c(ccn3C)c2)cc1`, in the assay with CCRF-CEM, the half-maximal inhibitory concentration (IC50) amounted to 1130 nM.
Take `CCn1c2ccccc2c2cc(C(=O)c3ccc(OC)nc3OC)ccc21`: the IC50 in the assay on CCRF-CEM turned out to be 555 nM.
`CCn1c2ccccc2c2cc(C(O)c3cc(OC)c(OC)c(OC)c3)ccc21` (centres undefined) gave an IC50 with CCRF-CEM of 192 nM.
Take `COc1ccc(C(=O)c2ccc3c(ccn3C)c2)c(OC)c1`: the IC50 with DU-145 stood at 34 nM; in the assay with MOLT-3, 24 nM; in the assay on CCRF-CEM it was 102 nM; in the assay with PC-3, 203 nM; in the assay on MCF7, 85 nM; in the assay with Bel-7402, 44 nM. In assay [1], the concentration for half-maximal inhibition (IC50) came out at 118 nM.
In the case of `COc1cc(C(=O)c2cccc3ccn(C)c23)cc(OC)c1OC`, the IC50 in the assay with CCRF-CEM was 307 nM.
Regarding `COc1cc(C(=O)c2ccc3c(ccn3C)c2)cc(OC)c1OC`, the half-maximal inhibitory concentration (IC50) in the assay on DU-145 was 26 nM; with MOLT-3, 18 nM; with CCRF-CEM, 18 nM; in the assay with PC-3, 25 nM; in the assay with MCF7, 9.2 nM; with Bel-7402, 21 nM. This molecule also returned an IC50 in [1] of 15 nM.
In the case of `COc1cc(C(=O)c2ccc3occc3c2)cc(OC)c1OC`, in the assay with CCRF-CEM, inhibition was half-maximal at 288 nM (IC50).
